In ChEMBL document CHEMBL6182837, “Discovery and biological evaluation of nitrofuranyl-pyrazolopyrimidine hybrid conjugates as potent antimicrobial agents targeting Staphylococcus aureus and methicillin-resistant S. aureus” (RSC Med Chem, 2025):
Values after ≈ are worked out from the molar mass of the structure shown. Active and inactive are the calls of the source. No cut-off for these calls is given here.

Legend:
Staphylococcus aureus [1] = assay: Antibacterial activity against methicillin-resistant Staphylococcus aureus ATCC 15187 incubated for 24 hrs by Alamar blue staining based microdilution method; assay type: functional
Staphylococcus aureus [2] = assay: Antibacterial activity against Staphylococcus aureus ATCC 29213 incubated for 24 hrs by Alamar blue staining based microdilution method; assay type: functional
Escherichia coli = assay: Antibacterial activity against Escherichia coli ATCC 25922 incubated for 24 hrs by Alamar blue staining based microdilution method; assay type: functional
[3] = Cytotoxicity in human HepG2 cells incubated for 24 hrs by MTT assay; assay type: toxicity, cell-based
Procedure, shortened: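 HepG2 cells, 1 × 10^4 per well in DMEM/10% FBS, 24 h attachment; compounds 200 to 0.19 μg ml−1 for 24 h at 37 °C, 5% CO2; MTT 2.5 mg ml−1 for 3 h, formazan in DMSO, OD 570 nm; doxorubicin 10 μM control.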

Staphylococcus aureus [4] = assay: Antibacterial activity against Staphylococcus aureus SA-1199B overexpressing NorA by Alamar blue staining based analysis; assay type: functional
Staphylococcus aureus [5] = assay: Antibacterial activity against Staphylococcus aureus SA-K2192 overexpressing TetK by Alamar blue staining based analysis; assay type: functional
Staphylococcus aureus [6] = assay: Antibacterial activity against Ciprofloxacin-sensitive Staphylococcus aureus […] by Alamar blue staining based analysis; assay type: functional
Staphylococcus aureus [7] = assay: Antibacterial activity against Staphylococcus aureus SA-K2191 overexpressing MsrA by Alamar blue staining based analysis; assay type: functional
Staphylococcus aureus [8] = assay: Induction of morphological disruption in Staphylococcus aureus ATCC 29213 at 1 to 2 times MIC incubated for 2 to 6 hrs by SEM analysis; assay type: functional, organism-based; settings: time 2-6 hrs
Procedure, shortened: (§1)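 Bacteria incubated for 2 h and 6 h at 1×, 2× and 4× MIC, with vancomycin and daptomycin at 1× and 2× MIC and untreated cells; cell morphology imaged by scanning electron microscopy.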

Staphylococcus aureus [9] = assay: Induction of morphological disruption in methicillin-resistant Staphylococcus aureus ATCC 15187 at 1 to 2 times MIC incubated for 2 to 6 hrs by SEM analysis; assay type: functional, organism-based; settings: time 2-6 hrs; procedure, shortened: as §1

SMILES | MIC (Staphylococcus aureus [1]) [µg/mL] | MIC (Staphylococcus aureus [2]) [µg/mL] | MIC (Escherichia coli) | IC50 at 24 h [3] [µg/mL] | MIC (Staphylococcus aureus [4]) [µg/mL] | MIC (Staphylococcus aureus [5]) [µg/mL] | MIC (Staphylococcus aureus [6]) [µg/mL] | MIC (Staphylococcus aureus [7]) [µg/mL] | Activity (Staphylococcus aureus [8]) | Activity (Staphylococcus aureus [9])
CCCc1nn(C)c2c(Nc3ccc(Cl)cc3)nc(-c3ccc([N+](=O)[O-])o3)nc12 | > 32 | > 32 | inactive | > 50 | – | – | – | – | – | –
CCCc1nn(C)c2c(N3CCN(c4ccncc4)CC3)nc(-c3ccc([N+](=O)[O-])o3)nc12 | 0.25 (≈ 0.557 µM) | 1 (≈ 2.23 µM) | inactive | > 50 | – | – | – | – | – | –
CCCc1nn(C)c2c(NCCN3CCOCC3)nc(-c3ccc([N+](=O)[O-])o3)nc12 | > 32 | > 32 | inactive | > 50 | – | – | – | – | – | –
CCCc1nn(C)c2c(NC3CCOCC3)nc(-c3ccc([N+](=O)[O-])o3)nc12 | > 32 | > 32 | inactive | > 50 | – | – | – | – | – | –
CCCc1nn(C)c2c(NCCCCO)nc(-c3ccc([N+](=O)[O-])o3)nc12 | 0.25 (≈ 0.668 µM) | 4 (≈ 10.7 µM) | inactive | > 50 | – | – | – | – | – | –
CCCc1nn(C)c2c(Nc3ccc(C(F)(F)F)cc3)nc(-c3ccc([N+](=O)[O-])o3)nc12 | > 32 | > 32 | inactive | > 50 | – | – | – | – | – | –
CCCc1nn(C)c2c(NCc3ccc(OC)cc3)nc(-c3ccc([N+](=O)[O-])o3)nc12 | > 32 | > 32 | inactive | > 50 | – | – | – | – | – | –
CCCc1nn(C)c2c(NCc3ccncc3)nc(-c3ccc([N+](=O)[O-])o3)nc12 | 1 (≈ 2.54 µM) | 1 (≈ 2.54 µM) | inactive | > 50 | – | – | – | – | – | –
O=C(O)c1cn(C2CC2)c2cc(N3CCNCC3)c(F)cc2c1=O [CIPROFLOXACIN] | – | 0.25 (≈ 0.754 µM) | – | – | 4.14 (≈ 12.5 µM) | 0.25 (≈ 0.754 µM) | 0.25 (≈ 0.754 µM) | 4.14 (≈ 12.5 µM) | – | –
CCCc1nn(C)c2c(Nc3ccc(Br)cc3)nc(-c3ccc([N+](=O)[O-])o3)nc12 | > 32 | > 32 | inactive | > 50 | – | – | – | – | – | –
CCCc1nn(C)c2c(NCc3ccc(OC)c(F)c3)nc(-c3ccc([N+](=O)[O-])o3)nc12 | > 32 | > 32 | inactive | > 50 | – | – | – | – | – | –
CCCCCCCCCC(=O)N[C@@H](Cc1c[nH]c2ccccc12)C(=O)N[C@@H](CC(N)=O)C(=O)N[C@@H](CC(=O)O)C(=O)N[C@@H]1C(=O)NCC(=O)N[C@@H](CCCN)C(=O)N[C@@H](CC(=O)O)C(=O)N[C@H](C)C(=O)N[C@@H](CC(=O)O)C(=O)NCC(=O)N[C@H](CO)C(=O)N[C@@H]([C@@H](C)CC(=O)O)C(=O)N[C@@H](CC(=O)c2ccccc2N)C(=O)O[C@@H]1C | – | – | – | – | – | – | – | – | Active | Active
CCCc1nn(C)c2c(Nc3ccc(OC)cc3)nc(-c3ccc([N+](=O)[O-])o3)nc12 | > 32 | > 32 | inactive | > 50 | – | – | – | – | – | –
CCCc1nn(C)c2c(NCCCCCO)nc(-c3ccc([N+](=O)[O-])o3)nc12 | 0.5 (≈ 1.29 µM) | 4 (≈ 10.3 µM) | inactive | 38.1 (≈ 98.1 µM) | – | – | – | – | – | –
CCCc1nn(C)c2c(NCCN3CCCCC3)nc(-c3ccc([N+](=O)[O-])o3)nc12 | > 32 | > 32 | inactive | > 50 | – | – | – | – | – | –
CCCc1nn(C)c2c(N3CCC(CO)CC3)nc(-c3ccc([N+](=O)[O-])o3)nc12 | > 32 | > 32 | inactive | > 50 | – | – | – | – | – | –
CCCc1nn(C)c2c(NCCO)nc(-c3ccc([N+](=O)[O-])o3)nc12 | 8 (≈ 23.1 µM) | > 32 | inactive | > 50 | – | – | – | – | – | –
CCCc1nn(C)c2c(N3CCCC3)nc(-c3ccc([N+](=O)[O-])o3)nc12 | > 32 | > 32 | inactive | > 50 | – | – | – | – | – | –
CCCc1nn(C)c2c(NCCCO)nc(-c3ccc([N+](=O)[O-])o3)nc12 | 2 (≈ 5.55 µM) | 4 (≈ 11.1 µM) | inactive | > 50 | – | – | – | – | – | –
CCCc1nn(C)c2c(NCCCCCCO)nc(-c3ccc([N+](=O)[O-])o3)nc12 | 2 (≈ 4.97 µM) | 32 (≈ 79.5 µM) | inactive | > 50 | – | – | – | – | – | –

SMILES | MIC (Staphylococcus aureus [1]) [µg/mL] | MIC (Staphylococcus aureus [2]) [µg/mL] | MIC (Escherichia coli) | IC50 at 24 h [3] [µg/mL] | MIC (Staphylococcus aureus [4]) [µg/mL] | MIC (Staphylococcus aureus [5]) [µg/mL] | MIC (Staphylococcus aureus [6]) [µg/mL] | MIC (Staphylococcus aureus [7]) [µg/mL] | Activity (Staphylococcus aureus [8]) | Activity (Staphylococcus aureus [9])
CCCc1nn(C)c2c(NCc3ccccc3)nc(-c3ccc([N+](=O)[O-])o3)nc12 | > 32 | > 32 | inactive | > 50 | – | – | – | – | – | –
CCCc1nn(C)c2c(Nc3ccc(F)cc3)nc(-c3ccc([N+](=O)[O-])o3)nc12 | 0.25 (≈ 0.631 µM) | 8 (≈ 20.2 µM) | inactive | > 50 | – | – | – | – | – | –
CCCc1nn(C)c2c(N3CCC(c4ccccc4)CC3)nc(-c3ccc([N+](=O)[O-])o3)nc12 | > 32 | > 32 | inactive | > 50 | – | – | – | – | – | –
CCCc1nn(C)c2c(N3CCN(c4cccc(O)c4)CC3)nc(-c3ccc([N+](=O)[O-])o3)nc12 | > 32 | > 32 | inactive | > 50 | – | – | – | – | – | –
CCCc1nn(C)c2c(Nc3cccc(O)c3)nc(-c3ccc([N+](=O)[O-])o3)nc12 | 1 (≈ 2.54 µM) | 4 (≈ 10.1 µM) | inactive | > 50 | – | – | – | – | – | –
CCCc1nn(C)c2c(Nc3ccc(OC(F)(F)F)cc3)nc(-c3ccc([N+](=O)[O-])o3)nc12 | > 32 | > 32 | inactive | > 50 | – | – | – | – | – | –
CCCc1nn(C)c2c(NCc3cccnc3)nc(-c3ccc([N+](=O)[O-])o3)nc12 | 4 (≈ 10.2 µM) | 8 (≈ 20.3 µM) | inactive | > 50 | – | – | – | – | – | –
CCCc1nn(C)c2c(Nc3ccncc3)nc(-c3ccc([N+](=O)[O-])o3)nc12 | 4 (≈ 10.5 µM) | 0.5 (≈ 1.32 µM) | 4 µg/mL (≈ 10.5 µM) | > 50 | – | – | – | – | – | –
CCCc1nn(C)c2c(N3CCC(O)CC3)nc(-c3ccc([N+](=O)[O-])o3)nc12 | 0.5 (≈ 1.29 µM) | 16 (≈ 41.4 µM) | inactive | > 50 | – | – | – | – | – | –
CCCc1nn(C)c2c(N3CCOCC3)nc(-c3ccc([N+](=O)[O-])o3)nc12 | > 32 | > 32 | inactive | > 50 | – | – | – | – | – | –
CCCc1nn(C)c2c(=O)[nH]c(-c3ccc([N+](=O)[O-])o3)nc12 | 8 (≈ 26.4 µM) | 8 (≈ 26.4 µM) | inactive | > 50 | – | – | – | – | – | –
CCCc1nn(C)c2c(N3CCN(C)CC3)nc(-c3ccc([N+](=O)[O-])o3)nc12 | > 32 | > 32 | inactive | > 50 | – | – | – | – | – | –
CCCc1nn(C)c2c(N3CCN(c4ccccc4O)CC3)nc(-c3ccc([N+](=O)[O-])o3)nc12 | > 32 | > 32 | inactive | > 50 | – | – | – | – | – | –
CCCc1nn(C)c2c(N3CCC(CCO)CC3)nc(-c3ccc([N+](=O)[O-])o3)nc12 | > 32 | > 32 | inactive | > 50 | – | – | – | – | – | –
CCCc1nn(C)c2c(N3CCCCC3)nc(-c3ccc([N+](=O)[O-])o3)nc12 | > 32 | > 32 | inactive | > 50 | – | – | – | – | – | –
CCCc1nn(C)c2c(Nc3ccccc3O)nc(-c3ccc([N+](=O)[O-])o3)nc12 | 1 (≈ 2.54 µM) | 0.5 (≈ 1.27 µM) | inactive | > 50 | – | – | – | – | – | –
CCCc1nn(C)c2c(Nc3cccc(F)c3)nc(-c3ccc([N+](=O)[O-])o3)nc12 | 4 (≈ 10.1 µM) | > 32 | inactive | 38.9 (≈ 98 µM) | – | – | – | – | – | –
CCCc1nn(C)c2c(NCCCN3CCOCC3)nc(-c3ccc([N+](=O)[O-])o3)nc12 | > 32 | > 32 | inactive | > 50 | – | – | – | – | – | –
CCCc1nn(C)c2c(N3CCC(=O)CC3)nc(-c3ccc([N+](=O)[O-])o3)nc12 | 16 (≈ 41.6 µM) | > 32 | inactive | > 50 | – | – | – | – | – | –
